Fewer inactive variants are shown than the library holds.
B1: tRNA (parent)
chain: GUUCCGUUGGCGUAAUGGUAACGCGUCUCCCUCCUAAGGAGAAGACUGCGGGUUCGAGUCCCGUACGGAACG

Variants of: B1
Assay: yeast fitness relative to wild type (ratio to wild type); higher = fitter; tRNA-Arg(CCU), competitive growth, 37 C, YPD
Method in brief: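 A pool of Saccharomyces cerevisiae strains, each with a tRNA-Arg(CCU) gene variant at the native genomic locus, was competed in YPD at 37°C for 24 hours across six parallel replicates. The variants had been chemically synthesised at a 3% per-site mutation rate over 69 sites, and gene amplicons before and after competition were read by 100-nucleotide paired-end sequencing. Darwinian fitness relative to wild type rested on changes in genotype frequencies. Genotypes required ≥ 100 starting reads, and estimates < 0.5 were set to 0.5.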

Variant | yeast fitness
C34A G44C G68A | ≤ 0.5
C34A G50A C61G | ≤ 0.5
C34A G51A C61G A69U | 0.606
C34A G51A G67A | ≤ 0.5
C34A G51C | ≤ 0.5
C34A G52A | 0.741
C34A G52C | 0.721
C34A G52C C60G | 0.544
C34A G56C G58A G63C A65U | ≤ 0.5
C34A G63A | 0.621
C34A G67A | 0.652
C34A G68A | 0.647
C34A U35A C49A C55U | ≤ 0.5
C34A U35C | 0.519
C34A U47A C61G | ≤ 0.5
C34A U47A G68A | ≤ 0.5
C34A U47C A57G A65U | ≤ 0.5
C34A U47C A70G | 0.612
C34A U47C G51A A69U | ≤ 0.5
C34A U53A G67A | ≤ 0.5
C34A U54C | 0.566
C34A U59C | 0.728
C34A U64A | 0.783
C34G | 0.65

Variant | yeast fitness
C34G A36C | ≤ 0.5
C34G A36G | 0.644
C34G A36G C60G | 0.642
C34G A36G G52A C66U | ≤ 0.5
C34G A36U C62U | ≤ 0.5
C34G A37C C60A | ≤ 0.5
C34G A37C G38A C66U | ≤ 0.5
C34G A37C G44C | ≤ 0.5
C34G A37C G58C | ≤ 0.5
C34G A37C G63A | ≤ 0.5
C34G A37G | 0.725
C34G A37G A65G | 0.966
C34G A37U C49G A57G A65G C66U | ≤ 0.5
C34G A37U C62A | ≤ 0.5
C34G A40C | 0.636
C34G A40C C62U A69U | 0.573
C34G A40G C46G C49A C66A A69U | ≤ 0.5
C34G A40G G41U C46G A57U C61U | ≤ 0.5
C34G A40G U53A G68C | ≤ 0.5
C34G A40U | 0.596
C34G A40U A43C C49G G50A C60U | ≤ 0.5
C34G A42C C55A C60U | ≤ 0.5
C34G A42G | 0.716
C34G A42G C49A | ≤ 0.5

Variant | yeast fitness
C34G A42G C66U | 1.03
C34G A42G G44C C66A | ≤ 0.5
C34G A42G G48C | 0.531
C34G A42U C61U | ≤ 0.5
C34G A42U G68C | ≤ 0.5
C34G A43C | 0.594
C34G A43C G50C | ≤ 0.5
C34G A43U | 0.625
C34G A43U C49A | 0.737
C34G A43U C49A A69U | 0.584
C34G A45C A57C | 0.514
C34G A45C A57C A65G | ≤ 0.5
C34G A45C G51A A65U | 0.617
C34G A45G C60U A69U | ≤ 0.5
C34G A45U | 0.567
C34G A45U G68C | 0.578
C34G A57G A65G C66U | 0.58
C34G A57G C61U | ≤ 0.5
C34G A65C | 0.65
C34G A65G | 0.765
C34G A65U | 0.581
C34G A65U A70G | ≤ 0.5
C34G A65U C66A | ≤ 0.5
C34G A69C | 0.589

Variant | yeast fitness
C34G A69U | 0.631
C34G A70C | 0.585
C34G A70G | 0.586
C34G A70U | 0.597
C34G C46A | 0.615
C34G C46A C62U A69C | ≤ 0.5
C34G C46U | 0.616
C34G C46U A57U C60G A65C | ≤ 0.5
C34G C46U C49U | ≤ 0.5
C34G C49A G50A | ≤ 0.5
C34G C49A U59G | 0.547
C34G C49G | 0.657
C34G C49G A65G | ≤ 0.5
C34G C49G C61U A69G | 0.567
C34G C55A | ≤ 0.5
C34G C55A C66U | ≤ 0.5
C34G C55A G68A | ≤ 0.5
C34G C55G U59C C60U | ≤ 0.5
C34G C55G U59C C60U G67U | 0.555
C34G C55U G58A | ≤ 0.5
C34G C60U | 0.536
C34G C61A | 0.613
C34G C61U C66U | 0.538
C34G C62A | 0.64

Variant | yeast fitness
C34G C62U | 0.639
C34G C66U | 0.634
C34G G38A A57G | 0.539
C34G G38C A40U G48C C49G | ≤ 0.5
C34G G38C A69U | 0.5
C34G G38C A70G | ≤ 0.5
C34G G38C G68C | 0.582
C34G G38C U47C C62G A69C | ≤ 0.5
C34G G39A A70C | ≤ 0.5
C34G G39A C49G C61U | ≤ 0.5
C34G G39A G50C | ≤ 0.5
C34G G39C U53G G56A | ≤ 0.5
C34G G39U U47G | ≤ 0.5
C34G G41C C60A | 0.607
C34G G44C C66A | 0.595
C34G G44C G58C G68U | ≤ 0.5
C34G G44U C49G C61U A69G | ≤ 0.5
C34G G48A | 0.662
C34G G48A A70U | 0.584
C34G G48C C62U C66G | ≤ 0.5
C34G G48C C66U | 0.562
C34G G48C U59C | 0.712
C34G G50A U59A | ≤ 0.5
C34G G50C | ≤ 0.5

Variant | yeast fitness
C34G G50C A69U | ≤ 0.5
C34G G50C C55G | 0.59
C34G G50C C55G C60A | 0.715
C34G G50C G56C | ≤ 0.5
C34G G51C U53C | 0.616
C34G G52A A69C | 0.645
C34G G52C C60G | ≤ 0.5
C34G G58C A65U | ≤ 0.5
C34G G63A | 0.633
C34G G67C | 0.604
C34G G68A | 0.586
C34G G68C | 0.603
C34G U35A G63C | ≤ 0.5
C34G U35G A40U A42G C61G | ≤ 0.5
C34G U35G G39A | 0.593
C34G U47C | 0.599
C34G U47C C49U | 0.638
C34G U53C | 0.578
C34G U54C | 0.569
C34G U59A | 0.538
C34G U59G | 0.534
C34U | 0.707
C34U A36C | 0.554
C34U A36G | 0.696

Variant | yeast fitness
C34U A36G A40U | ≤ 0.5
C34U A36G A45U U64A | ≤ 0.5
C34U A36G C49U C55G A57U G67A | ≤ 0.5
C34U A36G C66A | ≤ 0.5
C34U A36G G41A U47A G58C G63C G67A | ≤ 0.5
C34U A37C G63A | ≤ 0.5
C34U A37G A45U C49A | ≤ 0.5
C34U A37G C62A | ≤ 0.5
C34U A37U | 0.535
C34U A37U A45G | ≤ 0.5
C34U A37U A45U A57G C61U | ≤ 0.5
C34U A37U A45U A57G C61U A70G | ≤ 0.5
C34U A37U C46A G51A A65U | ≤ 0.5
C34U A40G | 0.729
C34U A40G A43G C62A A69C | ≤ 0.5
C34U A40U | 0.632
C34U A42C A69C | ≤ 0.5
C34U A42G | 0.712
C34U A43G A69C | 0.553
C34U A43G U54C | ≤ 0.5
C34U A43U A45U | 0.534
C34U A45C | 0.6
C34U A45C A69C A70C | 0.569
